ChEMBL document CHEMBL1129574, “Synthesis, structure-activity relationships, and pharmacokinetic properties of dihydroorotate dehydrogenase inhibitors: 2-cyano-3-cyclopropyl-3-hydroxy-N-[3'-methyl-4'-(trifluoromethyl)phenyl ] propenamide and related compounds” (J Med Chem, 1996)

Legend:
[1] = target: Dihydroorotate dehydrogenase (quinone), mitochondrial (Mus musculus, UniProt O35435); experiment: Inhibitory concentration tested on enzyme dihydroorotate dehydrogenase in mouse
[2] = tested on: Rattus norvegicus; experiment: In vivo ability to inhibit delayed type hypersensitivity in rat at a concentration of 50 mg/kg; assay type: functional
Outline: (§1)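 Male CFHB rats (160-180 g, n=7-12) sensitized day 0 by tail-base s.c. FCA (0.4 mg M. tuberculosis in liquid paraffin); controls got incomplete adjuvant. Day 7 challenge: soluble M. tuberculosis extract 0.4 mg into right hind footpad, saline in left. Oral dosing once daily days 4-6 and twice day 7 (1 h before, 6 h after). Edema read at 24 h; Student's t-test.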

[3] = tested on: Mus musculus; experiment: In vivo ability to inhibit delayed type hypersensitivity in mouse at a concentration of 100 mg/kg; assay type: functional
Outline: (§2)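 Male CD-1 mice (25–30 g, n = 8-16) sensitized day 0 by s.c. 1 mg methylated BSA in saline/Freund's complete adjuvant; negative controls saline/FCA. Day 7 challenge: MBSA 0.1 mg into right hind footpad, saline in left. Oral dosing once daily days 4–6 plus twice on day 7 (1 h before, 6 h after challenge). Paw edema read 24 h post-challenge; Student's t-test.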

[4] = t1/2 in rat plasma after oral dose (10 mg/kg); assay type: ADME, organism-based
Outline: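 Male Wistar CFHB rats (190–220 g, n=3/time point) given 10 mg/kg orally by gavage (10 mL/kg). Cardiac-puncture blood under ether at 0, 1, 3, 6, 24, 48, 72 h, individual heparinized samples; plasma kept at −20 °C. Levels by HPLC (ODS column, 0.1 M pH 7 phosphate 65%/acetonitrile 35%, UV 300 nm), internal standard, peak-area calibration from spiked blank plasma.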

[5] = tested on: Rattus norvegicus; experiment: In vivo for its ability to inhibit delayed type hypersensitivity in rat following 10 mg/kg administration.
[6] = tested on: Mus musculus; experiment: In vivo for its ability to inhibit delayed type hypersensitivity in mouse following 30 mg/kg administration.; assay type: functional; outline: as §2
[7] = t1/2 in mouse plasma after oral dose (30/mg/Kg); assay type: ADME, organism-based
Outline: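 Male CD-1 mice (25–32 g, n=5/time point) gavaged orally 30 mg/kg (10 mL/kg). Blood by exsanguination under ether at 0, 1, 3, 6, 24, 48, 72 h, pooled per time point, heparinized; plasma stored −20 °C. Drug quantified by reversed-phase HPLC (ODS, pH 7 phosphate/acetonitrile 65:35, UV 300 nm) with internal standard and spiked-plasma calibration.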

[8] = target: Dihydroorotate dehydrogenase (quinone), mitochondrial (Rattus norvegicus, UniProt Q63707); experiment: Inhibitory concentration tested against enzyme dihydroorotate dehydrogenase in rat
Chain of Dihydroorotate dehydrogenase (quinone), mitochondrial (Rattus norvegicus, UniProt Q63707) (Q63707 whole entry): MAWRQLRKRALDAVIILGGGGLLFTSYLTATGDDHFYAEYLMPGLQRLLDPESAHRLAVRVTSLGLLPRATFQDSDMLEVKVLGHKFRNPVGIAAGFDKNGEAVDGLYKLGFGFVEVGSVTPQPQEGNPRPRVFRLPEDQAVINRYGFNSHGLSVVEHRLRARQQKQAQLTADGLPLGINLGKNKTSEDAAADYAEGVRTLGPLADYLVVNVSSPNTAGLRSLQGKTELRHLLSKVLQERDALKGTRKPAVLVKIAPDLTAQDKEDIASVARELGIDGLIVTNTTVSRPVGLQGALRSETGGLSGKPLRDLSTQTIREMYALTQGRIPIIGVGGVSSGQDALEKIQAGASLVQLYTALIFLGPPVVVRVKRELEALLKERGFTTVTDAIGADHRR

[9] = tested on: Mus musculus; experiment: Compound was tested in vivo for its ability to inhibit DTH(delayed type hypersensitivity ) in mouse at a concentration of 100 mg/kg; assay type: functional; outline: as §2
[10] = tested on: Rattus norvegicus; experiment: Compound was tested in vivo for its ability to inhibit DTH(delayed type hypersensitivity ) in rat at a concentration of 50 mg/kg; assay type: functional; outline: as §1

Chain of Dihydroorotate dehydrogenase (quinone), mitochondrial (Mus musculus, UniProt O35435) (O35435 whole entry): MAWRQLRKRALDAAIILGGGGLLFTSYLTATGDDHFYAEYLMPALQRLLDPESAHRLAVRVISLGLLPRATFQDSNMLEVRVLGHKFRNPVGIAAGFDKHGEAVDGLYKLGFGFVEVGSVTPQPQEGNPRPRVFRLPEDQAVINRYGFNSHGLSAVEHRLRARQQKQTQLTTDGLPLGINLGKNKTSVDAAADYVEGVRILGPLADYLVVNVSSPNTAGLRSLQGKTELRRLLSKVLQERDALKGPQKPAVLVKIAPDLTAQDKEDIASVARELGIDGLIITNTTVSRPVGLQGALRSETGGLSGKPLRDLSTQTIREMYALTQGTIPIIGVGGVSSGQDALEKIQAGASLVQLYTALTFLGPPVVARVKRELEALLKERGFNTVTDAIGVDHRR

IC50 [1] [µM] | half-life [4] [min] | half-life [7] [min] | IC50 [8] [nM] | SMILES | inhibition in vivo at 50 mg/kg [2] [%] | inhibition in vivo at 100 mg/kg [3] [%] | inhibition in vivo at 10 mg/kg [5] [%] | inhibition in vivo at 30 mg/kg [6] [%] | inhibition in vivo at 100 mg/kg [9] [%] | inhibition in vivo at 50 mg/kg [10] [%]
5.9 |  |  |  | N#C/C(C(=O)Nc1ccc(-c2ccco2)cc1)=C(/O)C1CC1 | 58 | -13 |  |  |  | 
5 | 5040 | 4080 |  | N#C/C(C(=O)Nc1ccc(C#Cc2ccc(Cl)cc2)cc1)=C(/O)C1CC1 |  |  | 61 | 61 |  | 
3.72 |  |  | 1250 | Cc1cc(Cl)ccc1NC(=O)/C(C#N)=C(\O)C1CC1 |  |  | 30 | 54 |  | 
1.12 |  |  |  | COC(=O)c1ccc(NC(=O)/C(C#N)=C(\O)C2CC2)cc1 | 59 | 34 |  |  |  | 
37.2 |  |  | 4570 | N#CCc1ccc(NC(=O)/C(C#N)=C(\O)C2CC2)cc1 |  |  |  |  | 36 | 3
0.282 |  |  | 79 | Cc1ccc(NC(=O)/C(C#N)=C(\O)C2CC2)cc1Cl | 31 | 43 |  |  |  | 
> 100 |  |  | > 100000 | N#C/C(C(=O)Nc1ccccc1C(F)(F)F)=C(/O)C1CC1 |  |  |  |  | -10 | -4
0.047 | 480 | 1680 | 21 | N#C/C(C(=O)Nc1ccc(C(F)(F)F)cc1)=C(/O)C1CC1 |  |  | 53 | 85 |  | 
0.063 | 240 | 120 | 50 | Cc1cc(NC(=O)/C(C#N)=C(\O)C2CC2)ccc1Br | 66 | 86 |  |  |  | 
0.055 | 240 | 480 | 14 | Cc1cc(NC(=O)/C(C#N)=C(\O)C2CC2)ccc1C(F)(F)F |  |  | 59 | 81 |  | 
8.51 |  |  | 2140 | N#C/C(C(=O)Nc1ccc(-c2ccc(F)cc2)cc1)=C(/O)C1CC1 |  |  | 79 | 53 |  | 
0.04 | 120 | 480 | 33 | Cc1cc(NC(=O)/C(C#N)=C(\O)C2CC2)ccc1Cl |  |  | 42 | 41 |  | 
11.7 |  |  | 17800 | N#C/C(C(=O)Nc1ccc(C(F)(F)F)cc1)=C(/O)C1CCOC1 (centres undefined) | 14 | 29 |  |  |  | 
3.8 | 360 | 240 | 68 | CC(=O)c1ccc(NC(=O)/C(C#N)=C(\O)C2CC2)cc1 |  | 32 | 59 |  |  | 
7.94 |  |  | 44700 | N#C/C(C(=O)Nc1ccc(C(F)(F)F)cc1)=C(/O)C1CCCO1 (centres undefined) | 11 | 29 |  |  |  | 
28.2 |  |  | 31600 | N#C/C(C(=O)Nc1ccc(C(F)(F)F)cc1)=C(/O)C1CCCC1 | 19 | 58 |  |  |  | 

IC50 [1] [µM] | half-life [4] [min] | half-life [7] [min] | IC50 [8] [nM] | SMILES | inhibition in vivo at 50 mg/kg [2] [%] | inhibition in vivo at 100 mg/kg [3] [%] | inhibition in vivo at 10 mg/kg [5] [%] | inhibition in vivo at 30 mg/kg [6] [%] | inhibition in vivo at 100 mg/kg [9] [%] | inhibition in vivo at 50 mg/kg [10] [%]
50 |  |  | 3000 | N#C/C(C(=O)Nc1ccc(-c2nc(C(F)(F)F)cs2)cc1)=C(/O)C1CC1 |  |  | 30 |  |  | 
15.1 |  |  |  | CS(=O)(=O)c1ccc(NC(=O)/C(C#N)=C(\O)C2CC2)cc1 |  |  |  |  | 36 | 50
> 100 |  |  | > 100000 | N#C/C(C(=O)Nc1ccc(C(F)(F)F)cc1)=C(/O)C1CCCN1 (centres undefined) | -16 | -4 |  |  |  | 
> 100 |  |  | > 100000 | CN1CCCC1/C(O)=C(\C#N)C(=O)Nc1ccc(C(F)(F)F)cc1 (centres undefined) | 23 | 10 |  |  |  | 
3.72 |  |  | 186 | COc1ccc(NC(=O)/C(C#N)=C(\O)C2CC2)cc1 | 57 | 9 |  |  |  | 
2.24 |  |  | 19100 | CN(C(=O)c1ccc(NC(=O)/C(C#N)=C(\O)C2CC2)cc1)c1ccc(Cl)cc1 | 22 | -8 |  |  |  | 
1.51 |  |  | 3550 | N#C/C(C(=O)Nc1ccc(Oc2ccc(C(F)(F)F)cc2)cc1)=C(/O)C1CC1 |  |  | 39 | -17 |  | 
20 |  |  | 4270 | N#C/C(C(=O)Nc1ccc(-c2ncco2)cc1)=C(/O)C1CC1 | 42 | 17 |  |  |  | 
> 100 |  |  | 14100 | N#C/C(C(=O)Nc1ccc(C(N)=O)cc1)=C(/O)C1CC1 | 20 | -18 |  |  |  | 
8.91 |  |  | 11700 | N#C/C(C(=O)Nc1ccncc1)=C(/O)C1CC1 | 17 | 22 |  |  |  | 
3.72 |  |  | 1480 | N#C/C(C(=O)Nc1ccc(C(=O)O)cc1)=C(/O)C1CC1 | 39 | -6 |  |  |  | 
0.071 | 360 | 360 | 40 | CCc1cc(NC(=O)/C(C#N)=C(\O)C2CC2)ccc1C(F)(F)F |  |  | 74 | 61 |  | 
22.4 |  |  | 832 | C[S+]([O-])c1ccc(NC(=O)/C(C#N)=C(\O)C2CC2)cc1 (centres undefined) |  |  |  |  | 1 | 71
0.036 | 360 | 420 | 28 | Cc1cc(NC(=O)/C(C#N)=C(\O)C2CC2)ccc1C#N |  |  | 50 | 66 |  | 
> 100 |  |  | 7940 | N#C/C(C(=O)Nc1ccc(O)cc1)=C(/O)C1CC1 | 37 | -11 |  |  |  | 
31.6 |  |  | 21900 | N#C/C(C(=O)Nc1ccc(N)cc1)=C(/O)C1CC1 | 1 | 32 |  |  |  | 

SMILES | IC50 [1] [µM] | half-life [4] [min] | half-life [7] [min] | IC50 [8] [nM] | inhibition in vivo at 50 mg/kg [2] [%] | inhibition in vivo at 100 mg/kg [3] [%] | inhibition in vivo at 10 mg/kg [5] [%] | inhibition in vivo at 30 mg/kg [6] [%] | inhibition in vivo at 100 mg/kg [9] [%] | inhibition in vivo at 50 mg/kg [10] [%]
C=C/C(O)=C(\C#N)C(=O)Nc1ccc(C(F)(F)F)cc1 |  |  |  | 23 |  | 7 |  |  |  | 74
N#C/C(C(=O)Nc1ccc(-c2cccs2)cc1)=C(/O)C1CC1 | 2.51 |  |  | 631 |  |  | 34 |  |  | 
N#C/C(C(=O)Nc1ccc(Oc2ccccc2)cc1)=C(/O)C1CC1 |  |  |  | 290 | 6 | 9 |  |  |  | 
N#C/C(C(=O)Nc1ccc(Oc2ccc(Cl)cc2)cc1)=C(/O)C1CC1 | 0.832 | 2340 | 1260 | 1510 |  |  | 31 | 63 |  | 
N#C/C(C(=O)Nc1ccc(Cl)nc1)=C(/O)C1CC1 | 1.78 |  |  |  | 71 |  |  | 9 |  | 
N#C/C(C(=O)Nc1ccc(-c2ccccc2)cc1)=C(/O)C1CC1 |  |  |  | 1480 | 70 | 33 |  |  |  | 
N#C/C(C(=O)Nc1ccc(Cl)cn1)=C(/O)C1CC1 | 0.2 |  |  | 76 | 64 | 48 |  |  |  | 
N#C/C(C(=O)Nc1ccc(C(=O)c2ccc(Cl)cc2)cc1)=C(/O)C1CC1 | 0.562 |  |  | 590 |  |  | -19 | 4 |  | 
N#C/C(C(=O)Nc1ccc(Br)cn1)=C(/O)C1CC1 |  | 780 | 420 | 37 |  |  | 66 | 4 |  | 
N#C/C(C(=O)Nc1ccc(C=Cc2ccc(Cl)cc2)cc1)=C(/O)C1CC1 | 0.022 |  |  |  | 52 | 19 |  |  |  | 
N#C/C(C(=O)Nc1ccc(C(F)(F)F)cc1)=C(/O)C1CCC1 | 0.209 |  |  | 282 | 1 | 4 |  |  |  | 
N#C/C(C(=O)Nc1ccc(/C=C/c2ccc(Cl)cc2)cc1)=C(/O)C1CC1 | 12.6 | > 1800 | 2580 |  | 46 | 69 |  |  |  | 
Cc1oncc1C(=O)Nc1ccc(C(F)(F)F)cc1 [LEFLUNOMIDE] | 0.03 |  |  | 9 |  |  | 78 | 84 |  | 
